Experimental data published in ChEMBL document CHEMBL1138118, “Synthesis and anti-HSV-1 activity of quinolonic acyclovir analogues” (Bioorg Med Chem Lett, 2006).

How the values were obtained:
[1] = tested on: Vero; assay: Cytotoxicity against Vero cells by MTT assay; format: functional; conditions: Chlorocebus sabaeus
Procedure, shortened: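 Uninfected Vero monolayers were exposed to a range of compound concentrations for 72 h at 37 °C. MTT ([…]) was then added for 4 h at 37 °C, followed by 10% SDS/0.01 N HCl overnight. Absorbance was read at 540 nm against a 690 nm reference. CC50 is the concentration reducing host-cell viability by 50%.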

[2] = tested on: Vero; assay: Selectivity index (CC50/EC50) in Vero cells; format: functional
Procedure, shortened: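 Ratio of CC50 (uninfected Vero, 72 h exposure) to EC50 (HSV-1 ACR-29 virus-yield inhibition in Vero); the two were determined in parallel.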

[3] = tested on: Human alphaherpesvirus 1; assay: Antiviral activity against HSV1 at 50 uM; format: functional; conditions: Human alphaherpesvirus 1, ACR-29
Procedure, shortened: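 Vero cells (DMEM, 2% heat-inactivated FBS, 8% calf serum) were infected with HSV-1 strain ACR-29 at 1 PFU/cell for 2 h at 37 °C. The inoculum was then replaced with medium containing compound at 50 µM. After 3 days at 37 °C in 5% CO₂, supernatant titre (TCID50/mL) was measured by endpoint dilution (Reed–Muench) against untreated controls. Means of triplicates.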

[4] = tested on: Human alphaherpesvirus 1; assay: Antiviral activity against HSV1 in vero cells; format: functional, organism-based; conditions: Human alphaherpesvirus 1, Vero
Procedure, shortened: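 Yield reduction: confluent Vero cells were infected with HSV-1 ACR-29 at moi 1 pfu/cell for 1 h at 37 °C, washed, then given medium with varying compound concentrations. At 20 h they were freeze-thawed three times and spun at 400g for 10 min at 4 °C. Titre was read by plaque assay under 1% methylcellulose for 72 h with crystal violet stain. EC50 is the concentration inhibiting virus yield by 50%.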

[5] = tested on: Human alphaherpesvirus 1; assay: Antiviral activity against HSV1 at 10 uM; format: functional; conditions: Human alphaherpesvirus 1, ACR-29
Procedure, shortened: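 Vero cells (DMEM with 2% heat-inactivated FBS plus 8% calf serum) infected with HSV-1 strain ACR-29 at 1 PFU/cell for 2 h at 37 °C. The inoculum was replaced with medium containing compound at 10 µM; untreated infected controls got medium only. After 3 days at 37 °C in 5% CO2, supernatant titre was read by endpoint dilution (TCID50/mL, Reed-Muench). Values are means of triplicates.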

| SMILES | CC50 [1] | Selectivity index [2] | inhibition at 50 µM [3] | EC50 [4] | inhibition at 10 µM [5] |
| --- | --- | --- | --- | --- | --- |
| CCOC(=O)c1cn(COCCO)c2cc(Cl)ccc2c1=O | 1200 µM | 1375 | 99% | 0.87 µM |  |
| Cc1ccc2c(=O)c(C(=O)O)cn(COCCO)c2c1 |  |  | 79% |  |  |
| O=C(O)c1cn(COCCO)c2cc(F)ccc2c1=O | > 500 µM | >357 | 97% | 1.4 µM |  |
| O=C(O)c1cn(COCCO)c2cc([N+](=O)[O-])ccc2c1=O |  |  | 77% |  |  |
| CCOC(=O)c1cn(COCCO)c2ccc(F)cc2c1=O | > 500 µM | >217 | 97% | 2.3 µM |  |
| COc1ccc2c(=O)c(C(=O)O)cn(COCCO)c2c1 |  |  | 79% |  |  |
| CCOC(=O)c1cn(COCCO)c2cc([N+](=O)[O-])ccc2c1=O |  |  | 77% |  |  |
| Cc1ccc2c(c1)c(=O)c(C(=O)O)cn2COCCO | > 500 µM | >227 | 93% | 2.2 µM |  |
| O=C(O)c1cn(COCCO)c2ccc(F)cc2c1=O |  |  | 70% |  |  |
| O=C(O)c1cn(COCCO)c2ccc(Br)cc2c1=O |  |  | 58% |  |  |
| CCOC(=O)c1cn(COCCO)c2cc(C)ccc2c1=O |  |  | 77% |  |  |
| CCOC(=O)c1cn(COCCO)c2ccc(Br)cc2c1=O |  |  | 84% |  |  |
| CCOC(=O)c1cn(COCCO)c2ccc([N+](=O)[O-])cc2c1=O | 960 µM | 640 | 95% | 1.5 µM |  |
| CCOC(=O)c1cn(COCCO)c2cc(OC)ccc2c1=O |  |  | 89% |  |  |
| O=C(O)c1cn(COCCO)c2cc(Cl)ccc2c1=O | 1200 µM | 1714 | 96% | 0.7 µM |  |
| CCOC(=O)c1cn(COCCO)c2ccc(C)cc2c1=O |  |  | 82% |  |  |
| O=C(O)c1cn(COCCO)c2ccc(Cl)cc2c1=O | 1400 µM | 1273 | 98% | 1.1 µM |  |
| O=C(O)c1cn(COCCO)c2ccc([N+](=O)[O-])cc2c1=O |  |  | 70% |  |  |
| COc1ccc2c(c1)c(=O)c(C(=O)O)cn2COCCO |  |  | 89% |  |  |
| CCOC(=O)c1cn(COCCO)c2cc(F)ccc2c1=O |  |  | 65% |  |  |
| CCOC(=O)c1cn(COCCO)c2ccc(Cl)cc2c1=O | 1250 µM | 1562 | 97% | 0.8 µM |  |
| CCOC(=O)c1cn(COCCO)c2ccc(OC)cc2c1=O | > 500 µM | >156 | 99% | 3.2 µM |  |
| Nc1nc2c(ncn2COCCO)c(=O)[nH]1 [ACYCLOVIR] | 960 µM | 880 |  | 1.09 µM | 96% |
